For experiment [1], the system named is A549. As to the kind of experiment: Cytotoxicity against human A549 cells after 48 hrs by MTT assay. The experiment is classed as functional, cell-based. The note with it: A549, 48 h. In short, it runs like this: (§1)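 A549 human NSCLC cells kept in MEM with 10% FBS, penicillin/streptomycin and amphotericin B at 37 °C under humidified 5% CO2. Seeded at 1x10⁴ cells/well and left 24 h, then exposed to a range of concentrations for 48 h or 72 h at 37 °C. MTT (1 mg/mL) added for 4 h, formazan dissolved in DMSO, absorbance read at 540 nm. IC50 taken against untreated controls by log(compound) vs normalized response (variable slope) fit, with 95% CI.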
(In general: Formazan colour is commonly taken as a measure of viable cells.)

Experiment [2] has as its system A549. As to the kind of experiment: Cytotoxicity against human A549 cells after 72 hrs by MTT assay. The note with it: A549, 72 h. The experiment is classed as functional, cell-based. Summed up: as §1
For experiment [3], the system named is A549. In words: Ratio of IC50 for human A549 cells after 48 hrs to IC50 for human A549 cells after 72 hrs. In kind it is functional. Summed up:
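Ratio of the 48 h to the 72 h IC50 in A549 cells. Both IC50s come from the MTT assay (1x10⁴ cells/well, 24 h attachment, then 48 h or 72 h compound exposure). Each was fitted by log(compound) vs normalized response nonlinear regression (variable slope), relative to untreated controls.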

One may read the IC50 as the concentration that gives 50% inhibition. Regarding `CC(=O)O[C@H]1C(=O)[C@@]2(C)[C@H]([C@H](OC(=O)c3ccccc3)[C@]3(O)C[C@H](OC(=O)[C@H](O)[C@@H](NC(=O)c4ccccc4)c4ccccc4)C(C)=C1C3(C)C)[C@]1(OC(C)=O)CO[C@@H]1C[C@@H]2O` [PACLITAXEL], the results for the IC50 in experiment [1] and in experiment [2] were 1160 nM and 190 nM, respectively. Moreover, the “Ratio IC50” value in experiment [3] is listed as 6.1.

Source of the values: ChEMBL document CHEMBL2016559, “Synthesis and cytotoxic activity evaluation of dihydrocucurbitacin B and cucurbitacin B derivatives” (Bioorg Med Chem, 2012).
